The test system of one data set is HeLa. The data set can be described thus: Antiproliferative activity against human HeLa cells by MTT assay. The format is functional, cell-based. The procedure, abridged: (§1)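 Growth inhibition rate calculated per compound. IC₅₀ derived by curve fitting.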
For the next data set, the system named is A2780. The data set is described as follows: Antiproliferative activity against human A2780 cells by MTT assay. It counts as functional, cell-based. The procedure, abridged: as §1
The test system of the next data set is HCT-116. The data set can be described thus: Antiproliferative activity against human HCT116 cells by MTT assay. The format is functional, cell-based. The procedure, abridged: as §1
A further data set has as its system MDA-MB-231. The data set can be described thus: Antiproliferative activity against human MDA-MB-231 cells by MTT assay. The format is functional, cell-based. The procedure, abridged:
as §1

The nature of data set [1]: Inhibition of pig brain tubulin polymerization measured every 1 min for 20 mins by spectrophotometric analysis. Further details: species or system Sus scrofa.
A short description of data set [2]: Cytotoxicity against HOSEC at 10 uM by MTT assay relative to control. To be noted: human.
Data set [3] is described as follows: Cytotoxicity against HOSEC at 50 uM by MTT assay relative to control. To be noted: human.

Turning to `COc1ccc(N2C(=O)NC(=O)C2c2cc(OC)c(OC)c(OC)c2)cn1` (stereo unspecified), the half-maximal inhibitory concentration (IC50) with HeLa and in the data set on A2780 was > 50 µM throughout.

Take `COc1ccc(C2C(=O)NC(=O)N2c2cc(OC)c(OC)c(OC)c2)cc1O` (stereo unspecified): the IC50 in the data set on HeLa and in the data set on A2780 was > 50 µM in each case.

For `COc1ccc(N2C(=O)NC(=O)C2c2cc(OC)c(OC)c(OC)c2)cc1OS(=O)(=O)F` (stereo unspecified), the IC50 came out at 6.76 µM in the data set with HeLa and 4.52 µM with A2780.

As for `COc1cc(C2C(=O)NC(=O)N2c2ccc3c(ccn3S(=O)(=O)c3ccc(C)cc3)c2)cc(OC)c1OC` (stereo unspecified), the IC50 in the data set on HeLa and in the data set on A2780 was > 50 µM throughout.

Turning to `CCN1C(=O)C(c2cc(OC)c(OC)c(OC)c2)N(c2ccc(OC)c(N)c2)C1=O` (stereo unspecified), the concentration for half-maximal inhibition (IC50) stood at 3.31 µM in the data set on HeLa and 1.91 µM with A2780.

Regarding `COc1ccc(C2C(=O)NC(=O)N2c2cc(OC)c(OC)c(OC)c2)cc1` (stereo unspecified), the 50% inhibitory concentration (IC50) in the data set on HeLa and in the data set on A2780 was > 50 µM throughout.

In the case of `COc1cc(C2C(=O)NC(=O)N2c2cnc3ccccc3c2)cc(OC)c1OC` (stereo unspecified), the 50% inhibitory concentration (IC50) in the data set on HeLa and with A2780 was > 50 µM throughout.

For `COc1cc(C2C(=O)N(C)C(=O)N2c2ccc(C)c(C)c2)cc(OC)c1OC` (stereo unspecified), the IC50 in the data set on HeLa is 0.363 µM; in the data set on A2780, 0.533 µM; with HCT-116, 0.307 µM; in the data set with MDA-MB-231, 0.493 µM.

As to `COc1ccc(N2C(=S)NC(=O)C2c2cc(OC)c(OC)c(OC)c2)cc1O` (stereo unspecified), the IC50 in the data set with HeLa and with A2780 was > 50 µM in each case.

Regarding `COc1cc(C2C(=O)NC(=O)N2c2cccc(O)c2)cc(OC)c1OC` (stereo unspecified), the concentration for half-maximal inhibition (IC50) with HeLa and in the data set with A2780 was > 50 µM in each case.

For the molecule `COc1cc(C2C(=O)N(C)C(=O)N2c2ccc(C)c(N)c2)cc(OC)c1OC` (stereo unspecified), the IC50 in the data set with HeLa worked out at 0.631 µM; with A2780, 0.679 µM; in the data set with HCT-116, 0.681 µM; in the data set with MDA-MB-231, 1.19 µM.

Take `COc1cc(C2C(=O)NC(=O)N2c2ccc3ncccc3c2)cc(OC)c1OC` (stereo unspecified): the 50% inhibitory concentration (IC50) with HeLa and with A2780 was > 50 µM in each case.

For the molecule `COc1ccc(N2C(=O)N(C)C(=O)C2c2cc(OC)c(OC)c(OC)c2)cc1O` (stereo unspecified), the half-inhibitory concentration (IC50) with HeLa was 0.429 µM; with A2780, 0.353 µM; with HCT-116 it was 0.386 µM; in the data set with MDA-MB-231, 0.301 µM.

Consider `COc1ccc(N2C(=S)NC(=O)C2c2cc(OC)c(OC)c(OC)c2)cc1` (stereo unspecified), for which the IC50 with HeLa and in the data set with A2780 was > 50 µM each time.

As to `COc1ccc(N2C(=O)N(C)C(=O)C2c2cc(OC)c(OC)c(OC)c2)cc1F` (stereo unspecified), the IC50 with HeLa stood at 0.516 µM; in the data set with A2780, 0.555 µM; in the data set with HCT-116, 0.527 µM; with MDA-MB-231 it was 0.452 µM.

For the molecule `COc1ccc(N2C(=O)N(C)C(=O)[C@H]2c2cc(OC)c(OC)c(OC)c2)cc1N`, the concentration for half-maximal inhibition (IC50) in the data set with HeLa was 0.081 µM; in the data set with A2780, 0.097 µM; in the data set on HCT-116 it was 0.157 µM; in the data set on MDA-MB-231, 0.125 µM.

Take `COc1cc(C2C(=O)NC(=O)N2c2cc(OC)c(OC)c(OC)c2)cc(OC)c1OC` (stereo unspecified): the IC50 in the data set with HeLa and in the data set with A2780 was > 50 µM throughout.

As to `COc1ccc(/C=C\c2cc(OC)c(OC)c(OC)c2)cc1O` [COMBRETASTATIN A4], the IC50 in the data set on HeLa was determined as 0.007 µM; in the data set on A2780, 0.005 µM; in the data set with MDA-MB-231 it was 0.002 µM; in data set [1] it was 6.6 µM.

With `COc1ccc(N2C(=O)N(C)C(=O)[C@@H]2c2cc(OC)c(OC)c(OC)c2)cc1N`, the IC50 came out at 0.399 µM in the data set on HeLa, 0.305 µM in the data set with A2780, 0.355 µM with HCT-116 and 0.582 µM with MDA-MB-231.

On to `COc1ccc(N2C(=O)NC(=O)C2c2cc(OC)c(OC)c(OC)c2)cc1[N+](=O)[O-]` (stereo unspecified), for which the 50% inhibitory concentration (IC50) in the data set on HeLa amounted to 4.74 µM; in the data set on A2780, 9.71 µM.

On to `COc1cc(C2C(=O)NC(=O)N2c2ccc3[nH]ccc3c2)cc(OC)c1OC` (stereo unspecified), for which the IC50 is > 50 µM in the data set on HeLa and 8.41 µM in the data set on A2780.

In the case of `COc1cc(C2C(=O)NC(=O)N2c2ccc(C)c(C)c2)cc(OC)c1OC` (stereo unspecified), the IC50 came out at 0.62 µM in the data set on HeLa, 0.627 µM in the data set on A2780, 0.475 µM in the data set with HCT-116 and 0.835 µM in the data set with MDA-MB-231.

Take `COc1ccc(N2C(=O)NC(=O)C2c2cc(OC)c(OC)c(OC)c2)cc1F` (stereo unspecified): the IC50 amounted to 0.771 µM with HeLa, 0.745 µM in the data set with A2780, 0.63 µM in the data set on HCT-116 and 0.727 µM in the data set on MDA-MB-231.

As to `COc1cc(C2C(=O)NC(=O)N2c2ccc(C)c([N+](=O)[O-])c2)cc(OC)c1OC` (stereo unspecified), the IC50 amounted to 5.45 µM in the data set on HeLa and 2.89 µM with A2780.

For `COc1ccc(N2C(=O)NC(=O)C2c2cc(OC)c(OC)c(OC)c2)cc1N` (stereo unspecified), the IC50 in the data set with HeLa was 0.584 µM; with A2780 it was 0.283 µM; in the data set with HCT-116, 0.232 µM; with MDA-MB-231 it was 0.311 µM.

Take `COc1ccc(N2C(=O)N(CCO)C(=O)C2c2cc(OC)c(OC)c(OC)c2)cc1N` (stereo unspecified): the values for the IC50 in the data set with HeLa and in the data set with A2780 were 3.6 µM and 6.62 µM, respectively.

For `COc1ccc(N2C(=O)NC(=O)C2c2cc(OC)c(OC)c(OC)c2)cc1` (stereo unspecified), the concentration for half-maximal inhibition (IC50) is 2.82 µM with HeLa and 2.14 µM in the data set with A2780.

As for `COc1ccc(N2C(=O)NC(=O)C2c2cc(OC)c(OC)c(OC)c2)cc1O` (stereo unspecified), the 50% inhibitory concentration (IC50) in the data set with HeLa worked out at 0.665 µM; in the data set on A2780, 0.815 µM; with HCT-116, 0.945 µM; in the data set on MDA-MB-231, 0.768 µM.

In the case of `COc1cc(C2C(=O)NC(=O)N2c2ccccc2)cc(OC)c1OC` (stereo unspecified), the concentration for half-maximal inhibition (IC50) in the data set with HeLa and with A2780 was > 50 µM throughout.

As to `COc1cc(C2C(=O)NC(=O)N2c2ccc(C)c(N)c2)cc(OC)c1OC` (stereo unspecified), the IC50 in the data set with HeLa came out at 0.933 µM; with A2780, 1.05 µM; in the data set on HCT-116, 0.988 µM; with MDA-MB-231 it was 1.17 µM.

Regarding `CC(=O)O[C@H]1C(=O)[C@@]2(C)[C@H]([C@H](OC(=O)c3ccccc3)[C@]3(O)C[C@H](OC(=O)[C@H](O)[C@@H](NC(=O)c4ccccc4)c4ccccc4)C(C)=C1C3(C)C)[C@]1(OC(C)=O)CO[C@@H]1C[C@@H]2O` [PACLITAXEL], the Activity in data set [2] was determined as 51%; in data set [3], 94%.
